According to ChEMBL document CHEMBL3739286, “Betulinic acid derived hydroxamates and betulin derived carbamates are interesting scaffolds for the synthesis of novel cytotoxic compounds” (Eur J Med Chem, 2015):
pEC50: −log10 of the molar value.

Experiments:
HeLa = test: Cytotoxicity against human HeLa cells after 96 hrs by SRB assay; format: functional, cell-based
In short: (§1)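 Photometric sulforhodamine B read-out of antiproliferative effect after 96 h of continuous treatment; EC₅₀ values in µM, averaged from three independent experiments each run in triplicate; the assay cut-off is EC₅₀ > 30 µM. Human tumour lines are tested alongside nonmalignant mouse NIH 3T3 fibroblasts.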

MCF7 = test: Cytotoxicity against human MCF7 cells after 96 hrs by SRB assay; format: functional, cell-based; conditions: Homo sapiens, MCF7, 96 h; read-out: EC50; in short: as §1
HT-29 = test: Cytotoxicity against human HT-29 cells after 96 hrs by SRB assay; format: functional, cell-based; conditions: HT-29, 96 h; in short: as §1
[1] = Cytotoxicity against human 518A2 cells after 96 hrs by SRB assay; format: functional, cell-based; conditions: Homo sapiens, 518A2, 96 h; read-out: EC50; in short: as §1
A549 = test: Cytotoxicity against human A549 cells after 96 hrs by SRB assay; format: functional, cell-based; conditions: Homo sapiens, A549, 96 h; read-out: EC50; in short: as §1
[2] = Cytotoxicity against mouse NIH/3T3 cells after 96 hrs by SRB assay; format: cell-based, NIH3T3; conditions: Mus musculus, NIH3T3, 96 h; read-out: EC50; in short: as §1
A2780 = test: Cytotoxicity against human A2780 cells after 96 hrs by SRB assay; format: functional, cell-based; conditions: Homo sapiens, A2780, 96 h; read-out: EC50; in short: as §1

SMILES	pEC50 (HeLa)	pEC50 (MCF7)	pEC50 (HT-29)	pEC50 [1]	pEC50 (A549)	pEC50 [2]	pEC50 (A2780)
C=C(C)[C@@H]1CC[C@]2(COC(=O)NCCCCCC)CC[C@]3(C)[C@H](CC[C@@H]4[C@@]5(C)CC[C@H](OC(C)=O)C(C)(C)[C@@H]5CC[C@]43C)[C@@H]12	< 4.52	< 4.52	< 4.52	< 4.52	< 4.52	< 4.52	< 4.52
C=C(C)[C@@H]1CC[C@]2(COC(=O)Nc3ccccc3)CC[C@]3(C)[C@H](CC[C@@H]4[C@@]5(C)CC[C@H](OC(C)=O)C(C)(C)[C@@H]5CC[C@]43C)[C@@H]12	< 4.52	< 4.52	< 4.52	< 4.52	< 4.52	< 4.52	< 4.52
C=C(C)[C@@H]1CC[C@]2(COC(=O)NCCCC)CC[C@]3(C)[C@H](CC[C@@H]4[C@@]5(C)CC[C@H](OC(C)=O)C(C)(C)[C@@H]5CC[C@]43C)[C@@H]12	< 4.52	< 4.52	< 4.52	< 4.52	< 4.52	< 4.52	< 4.52
C=C(C)[C@@H]1CC[C@]2(C(N)=O)CC[C@]3(C)[C@H](CC[C@@H]4[C@@]5(C)CCC(=O)C(C)(C)[C@@H]5CC[C@]43C)[C@@H]12	4.64	4.99	4.75	4.67	4.83	4.75	4.81
C=C(C)[C@@H]1CC[C@]2(COC(=O)NCCC)CC[C@]3(C)[C@H](CC[C@@H]4[C@@]5(C)CC[C@H](O)C(C)(C)[C@@H]5CC[C@]43C)[C@@H]12	5.03	4.81	4.79	4.80	4.85	5.14	4.97
C=C(C)[C@@H]1CC[C@]2(C(N)=O)CC[C@]3(C)[C@H](CC[C@@H]4[C@@]5(C)CC[C@H](OC(C)=O)C(C)(C)[C@@H]5CC[C@]43C)[C@@H]12	4.92	4.95	4.94	4.87	4.91	4.70	5.24
C=C(C)[C@@H]1CC[C@]2(COC(=O)NCCCC)CC[C@]3(C)[C@H](CC[C@@H]4[C@@]5(C)CC[C@H](OC(=O)NCCCC)C(C)(C)[C@@H]5CC[C@]43C)[C@@H]12	< 4.52	< 4.52	< 4.52	< 4.52	< 4.52	< 4.52	< 4.52
C=C(C)[C@@H]1CC[C@]2(C(=O)NCc3ccccc3)CC[C@]3(C)[C@H](CC[C@@H]4[C@@]5(C)CC[C@H](OC(C)=O)C(C)(C)[C@@H]5CC[C@]43C)[C@@H]12	4.77	< 4.52	< 4.52	5.21	4.99	< 4.52	5.21
C=C(C)[C@@H]1CC[C@]2(COC(=O)NCC)CC[C@]3(C)[C@H](CC[C@@H]4[C@@]5(C)CC[C@H](OC(C)=O)C(C)(C)[C@@H]5CC[C@]43C)[C@@H]12	4.77	4.69	< 4.52	4.99	4.85	< 4.52	4.95
C=C(C)[C@@H]1CC[C@]2(COC(=O)NCCC)CC[C@]3(C)[C@H](CC[C@@H]4[C@@]5(C)CC[C@H](OC(C)=O)C(C)(C)[C@@H]5CC[C@]43C)[C@@H]12	< 4.52	< 4.52	< 4.52	< 4.52	< 4.52	< 4.52	< 4.52
C=C(C)[C@@H]1CC[C@]2(C(=O)NCc3ccccc3)CC[C@]3(C)[C@H](CC[C@@H]4[C@@]5(C)CCC(=O)C(C)(C)[C@@H]5CC[C@]43C)[C@@H]12	< 4.52	< 4.52	< 4.52	< 4.52	< 4.52	< 4.52	5.13
C=C(C)[C@@H]1CC[C@]2(COC(=O)NCCC)CC[C@]3(C)[C@H](CC[C@@H]4[C@@]5(C)CC[C@H](OC(=O)NCCC)C(C)(C)[C@@H]5CC[C@]43C)[C@@H]12	< 4.52	< 4.52	< 4.52	< 4.52	< 4.52	< 4.52	4.71
C=C(C)[C@@H]1CC[C@]2(COC(=O)NCC)CC[C@]3(C)[C@H](CC[C@@H]4[C@@]5(C)CC[C@H](O)C(C)(C)[C@@H]5CC[C@]43C)[C@@H]12	< 4.52	4.92	< 4.52	4.90	4.92	5.06	5.34
C=C(C)[C@@H]1CC[C@]2(COC(=O)NCCCCCC)CC[C@]3(C)[C@H](CC[C@@H]4[C@@]5(C)CC[C@H](OC(=O)NCCCCCC)C(C)(C)[C@@H]5CC[C@]43C)[C@@H]12	< 4.52	< 4.52	< 4.52	< 4.52	< 4.52	< 4.52	< 4.52
C=C(C)[C@@H]1CC[C@]2(C(N)=O)CC[C@]3(C)[C@H](CC[C@@H]4[C@@]5(C)CC[C@H](O)C(C)(C)[C@@H]5CC[C@]43C)[C@@H]12	4.95	4.97	4.99	5.00	5.09	4.97	4.80
C=C(C)[C@@H]1CC[C@]2(COC(=O)NCC)CC[C@]3(C)[C@H](CC[C@@H]4[C@@]5(C)CC[C@H](OC(=O)NCC)C(C)(C)[C@@H]5CC[C@]43C)[C@@H]12 [BIS(ETHYLCARBAMATE)BETULIN]	4.75	4.63	5.08	4.90	4.97	< 4.52	5.24
